Here are results for three compounds from ChEMBL document CHEMBL1144804, “Sesquiterpene quinones and related metabolites from Phyllosticta spinarum, a fungal strain endophytic in Platycladus orientalis of the Sonoran Desert” (J Nat Prod, 2008).

What all share (format): functional, cell-based
For experiment [1], the system named is NIH3T3. Briefly: Induction of apoptosis in mouse NIH3T3 cells assessed as accumulation at subG1 phase at 0.5 ug/ml after 24 hrs by flow cytometry. For orientation: Flow cytometry measures light scatter and fluorescence of single cells or particles in a stream.
Experiment [2] concerns PC-3M. Briefly: Induction of apoptosis in human PC3M cells assessed as accumulation at subG1 phase at 0.5 ug/ml after 24 hrs by flow cytometry. Summed up:
(§1)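 PC-3M cells at about 75% confluency were seeded at 2.5 × 10^5 cells/well and left to reattach overnight at 37 °C in 5% CO2. They were then treated for 24 h in RPMI 1640 with 10% FBS, penicillin 100 IU/mL, streptomycin 50 µg/mL and Glutamax 2 mM. Controls were 0.1% DMSO (negative) and 0.5 µg/mL nocodazole (positive). Floating and adherent cells were pooled, PBS-washed, stained for DNA content with Guava cell cycle reagent, and scored as % sub-G1 by flow cytometry.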

A short description of experiment [3]: Antiproliferative activity against human PC3M cells by MTT assay. The settings on record: PC-3M. Summed up: (§2)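 Cells were exposed to serial dilutions of DMSO-dissolved samples for 72 h in RPMI 1640 with 10% fetal bovine serum and glutamax. Viability was read by the tetrazolium (MTT) colorimetric assay as inhibition of proliferation.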
For orientation: Formazan colour is commonly taken as a measure of viable cells.

A further experiment relates to NCI-H460. Briefly: Antiproliferative activity against human NCI-H460 cells by MTT assay. Summed up: as §2
For a further experiment, the system named is MIA PaCa-2. Briefly: Antiproliferative activity against human MIAPaCa2 cells by MTT assay. Summed up: as §2
For experiment [4], the system named is PC-3M. Briefly: Induction of apoptosis in human PC3M cells assessed as accumulation at subG1 phase at 2.5 to 10 uM after 24 hrs by flow cytometry. The essentials: as §1
For another experiment, the system named is SF-268. Briefly: Antiproliferative activity against human SF268 cells by MTT assay. Summed up: as §2
In another experiment the test system is MCF7. Briefly: Antiproliferative activity against human MCF7 cells by MTT assay. Summed up: as §2
In experiment [5] the test system is NIH3T3. Briefly: Induction of apoptosis in mouse NIH3T3 cells assessed as accumulation at subG1 phase at 2.5 to 10 uM after 24 hrs by flow cytometry.

The source made the active and inactive calls. The rule behind the calls is not given here.

On to `COC(=O)Nc1nc2cc(C(=O)c3cccs3)ccc2[nH]1`, for which the result with NIH3T3 [1] and in the experiment with PC-3M [2] was Active.

On to `COc1cccc2c1C(=O)c1c(O)c3c(c(O)c1C2=O)C[C@@](O)(C(=O)CO)C[C@@H]3O[C@H]1C[C@H](N)[C@H](O)[C@H](C)O1` [DOXORUBICIN], for which the figures for the IC50 (in experiment [3]; in the experiment with NCI-H460) were 1110 nM and 10 nM, respectively.

Turning to `C=C1CC[C@H]2C(C)(C)CCC[C@]2(C)[C@H]1CC1=C(O)C(=O)C(CO)=CC1=O` [TAURANIN], the IC50 came out at 2800 nM with MIA PaCa-2; 3500 nM in experiment [3]; 1800 nM with SF-268; 1500 nM with MCF7; 4300 nM in the experiment on NCI-H460. Also, the outcome in the experiment on PC-3M [4] and in the experiment with NIH3T3 [5] was Active.

For orientation: IC50 means the midpoint of a concentration-inhibition curve.
